Experimental findings from ChEMBL document CHEMBL1137681, “Design, synthesis and characterization of N9/N7-substituted 6-aminopurines as VEGF-R and EGF-R inhibitors” (Eur J Med Chem, 2009) are described below.

Each structure is given as a SMILES string. The source made the active and inactive calls. The rule behind the calls is not given here.

The target of test [1] is Vascular endothelial growth factor receptor 3 (Homo sapiens, UniProt P35916). Briefly: Inhibition of VEGFR3 up to 100 uM.
Test [2] deals with Epidermal growth factor receptor (Homo sapiens, UniProt P00533). In words: Inhibition of EGFR up to 100 uM. The method, boiled down: (§1)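 Buffer: HEPES-NaOH pH 7.5, Mg2+/Mn2+, vanadate, DTT, PEG20000, 1% DMSO. Incubated 30 °C for 80 min, stopped with 2% H3PO4, washed, and scintillation-counted. IC50 from 10 concentrations in singlicate.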
Test [3] addresses Serine/threonine-protein kinase PLK1 (Homo sapiens) (UniProt P53350). Briefly: Inhibition of human okadaic acid sensitive PLK1 at 10 uM.
Test [4] addresses Dual specificity tyrosine-phosphorylation-regulated kinase 1A (Rattus norvegicus) (UniProt Q63470). In words: Inhibition of rat DYRK1a at 10 uM.
For test [5], the target named is Mitogen-activated protein kinase 15 (Homo sapiens) (UniProt Q8TD08). In words: Inhibition of ERK8 at 10 uM.
The nature of test [6]: Inhibition of CK2 at 10 uM.
In test [7] the target is MAP/microtubule affinity-regulating kinase 3 (Homo sapiens) (UniProt P27448). Briefly: Inhibition of human MARK3 at 10 uM.
Test [8] addresses Ribosomal protein S6 kinase alpha-3 (Homo sapiens) (UniProt P51812). Briefly: Inhibition of RSK2 at 10 uM.
In test [9] the target is Serine/threonine-protein kinase 26 (Homo sapiens) (UniProt Q9P289). Briefly: Inhibition of human MST4 at 10 uM.
The target in test [10] is Calcium/calmodulin-dependent protein kinase kinase 1 (Homo sapiens) (UniProt Q8N5S9). Briefly: Inhibition of human CAMKKalpha at 10 uM.
Test [11] addresses Serine/threonine-protein kinase Chk1 (Homo sapiens) (UniProt O14757). Briefly: Inhibition of CHK1 at 10 uM.
Test [12] has as its target Protein kinase C alpha type (Homo sapiens) (UniProt P17252). In words: Inhibition of PKCalpha at 10 uM.
The target of test [13] is Serine/threonine-protein kinase Nek2 (Homo sapiens) (UniProt P51955). Briefly: Inhibition of NEK2a at 10 uM.
For test [14], the target named is MAP kinase-interacting serine/threonine-protein kinase 2 (Homo sapiens) (UniProt Q9HBH9). Briefly: Inhibition of MNK2alpha at 10 uM.
In test [15] the target is Serine/threonine-protein kinase BRSK2 (Homo sapiens) (UniProt Q8IWQ3). In words: Inhibition of human BRSK2 at 10 uM.
Test [16] deals with MAP kinase-activated protein kinase 5 (Homo sapiens) (UniProt Q8IW41). In words: Inhibition of PRAK at 10 uM.
Test [17] in a line: Inhibition of PKBbeta S474D mutant at 10 uM.
Test [18] addresses Lymphokine-activated killer T-cell-originated protein kinase (Homo sapiens) (UniProt Q96KB5). In words: Inhibition of PBK at 10 uM.
Test [19] deals with Ribosomal protein S6 kinase alpha-1 (Rattus norvegicus) (UniProt Q63531). Briefly: Inhibition of rat MAPKAP-K1a at 10 uM.
The target of test [20] is Insulin receptor-related protein (Homo sapiens) (UniProt P14616). Briefly: Inhibition of human IRR at 10 uM.
The target in test [21] is Serine/threonine-protein kinase pim-3 (Homo sapiens) (UniProt Q86V86). In words: Inhibition of human PIM3 at 10 uM.
A further test is filed under the species Rattus norvegicus. Briefly: Inhibition of rat AMPK at 10 uM.
For test [22], the target named is Serine/threonine-protein kinase Nek6 (Homo sapiens) (UniProt Q9HC98). Briefly: Inhibition of NEK6 at 10 uM.
For a further test, the target named is Aurora kinase B (Homo sapiens, UniProt Q96GD4). In words: Inhibition of Aurora B up to 100 uM. The method, boiled down:
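Buffer was HEPES-NaOH pH 7.5 with MgCl2, MnCl2, vanadate, DTT, PEG20000 and 1% DMSO. Run 80 min at 30 °C, quenched with 2% H3PO4, NaCl-washed, then scintillation-counted. IC50 fitted from 10 concentrations tested once each.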

The subject of test [23] is RAC-alpha serine/threonine-protein kinase (Homo sapiens), P31749 [S473D]. Briefly: Inhibition of PKBalpha S473D mutant at 10 uM.
Test [24] has as its target Serine/threonine-protein kinase Nek7 (Homo sapiens) (UniProt Q8TDX7). In words: Inhibition of NEK7 at 10 uM.
The target in test [25] is Serine/threonine-protein kinase D1 (Homo sapiens) (UniProt Q15139). In words: Inhibition of human PKD1 at 10 uM.
Test [26] addresses Calcium/calmodulin-dependent protein kinase kinase 2 (Homo sapiens) (UniProt Q96RR4). In words: Inhibition of human CAMKKbeta at 10 uM.
Test [27] has as its target Mitogen-activated protein kinase 11 (Homo sapiens) (UniProt Q15759). In words: Inhibition of SAPK2b at 10 uM.
Test [28] has as its target MAP kinase-activated protein kinase 3 (Homo sapiens) (UniProt Q16644). Briefly: Inhibition of MAPKAP-K3 at 10 uM.
Test [29] concerns the target Mitogen-activated protein kinase 10 (Homo sapiens) (UniProt P53779). In words: Inhibition of JNK3alpha1 at 10 uM.
The target of test [30] is Mitogen-activated protein kinase 1 (Mus musculus) (UniProt P63085). In words: Inhibition of mouse MAPK2 at 10 uM.
The target in test [31] is Ephrin type-A receptor 2 (Homo sapiens) (UniProt P29317). Briefly: Inhibition of human EPHA2 at 10 uM.
The target of test [32] is Myosin light chain kinase, smooth muscle (Homo sapiens) (UniProt Q15746). Briefly: Inhibition of smMLCK at 10 uM.
Test [33] has as its target Casein kinase I isoform delta (Rattus norvegicus) (UniProt Q06486). In words: Inhibition of rat CK1delta (1-294) at 10 uM.
Test [34] deals with Mitogen-activated protein kinase 8 (Homo sapiens) (UniProt P45983). In words: Inhibition of JNK1alpha1 at 10 uM.
Test [35] has as its target 3-phosphoinositide-dependent protein kinase 1 (PDPK1) (Homo sapiens) (UniProt O15530). Briefly: Inhibition of PDK1 (delta 1-51) at 10 uM.
Test [36] addresses Eukaryotic elongation factor 2 kinase (Homo sapiens) (UniProt O00418). Briefly: Inhibition of human EF2K at 10 uM.
In test [37] the test system is Serine/threonine-protein kinase B-raf (Homo sapiens), P15056 [V600E]. Briefly: Inhibition of BRAF V600E mutant up to 100 uM.
Test [38] deals with Tyrosine-protein kinase Yes (Homo sapiens) (UniProt P07947). In words: Inhibition of human YES1 at 10 uM.
The target of test [39] is Serine/threonine-protein kinase PLK1 (Homo sapiens) (UniProt P53350). In words: Inhibition of human PLK1 at 10 uM.
Test [40] concerns the target Insulin receptor-related protein (Homo sapiens) (UniProt P14616). Briefly: Inhibition of IRR at 10 uM.
In test [41] the target is Vascular endothelial growth factor receptor 2 (Homo sapiens, UniProt P35968). Briefly: Inhibition of VEGFR2 up to 100 uM.
Test [42] has as its target Receptor tyrosine-protein kinase erbB-2 (Homo sapiens, UniProt P04626). Briefly: Inhibition of ERBB2 up to 100 uM. The method, boiled down:
as §1

Insulin receptor-related protein (Homo sapiens), sequence (P14616 27-742 limits assumed): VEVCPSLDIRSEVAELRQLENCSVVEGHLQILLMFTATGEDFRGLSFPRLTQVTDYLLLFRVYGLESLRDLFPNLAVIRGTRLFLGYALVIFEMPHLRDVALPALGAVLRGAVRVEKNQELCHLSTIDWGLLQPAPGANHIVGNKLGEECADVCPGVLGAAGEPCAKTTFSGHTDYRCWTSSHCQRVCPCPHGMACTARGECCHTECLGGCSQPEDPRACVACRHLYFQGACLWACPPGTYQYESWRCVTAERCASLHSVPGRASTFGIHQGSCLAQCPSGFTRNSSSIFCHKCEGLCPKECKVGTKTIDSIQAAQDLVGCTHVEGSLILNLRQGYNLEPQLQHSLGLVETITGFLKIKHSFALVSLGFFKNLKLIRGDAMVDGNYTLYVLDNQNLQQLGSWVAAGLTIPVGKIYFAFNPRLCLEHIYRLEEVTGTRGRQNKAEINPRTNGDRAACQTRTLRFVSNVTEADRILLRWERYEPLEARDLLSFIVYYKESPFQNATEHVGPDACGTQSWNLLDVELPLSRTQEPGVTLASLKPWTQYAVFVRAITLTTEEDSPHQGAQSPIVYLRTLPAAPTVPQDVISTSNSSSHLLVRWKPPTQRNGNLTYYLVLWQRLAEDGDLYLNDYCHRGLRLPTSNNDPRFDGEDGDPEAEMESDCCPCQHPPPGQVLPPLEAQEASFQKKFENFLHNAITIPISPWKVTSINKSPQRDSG
Insulin receptor-related protein (Homo sapiens), sequence (P14616 747-1297 limits assumed): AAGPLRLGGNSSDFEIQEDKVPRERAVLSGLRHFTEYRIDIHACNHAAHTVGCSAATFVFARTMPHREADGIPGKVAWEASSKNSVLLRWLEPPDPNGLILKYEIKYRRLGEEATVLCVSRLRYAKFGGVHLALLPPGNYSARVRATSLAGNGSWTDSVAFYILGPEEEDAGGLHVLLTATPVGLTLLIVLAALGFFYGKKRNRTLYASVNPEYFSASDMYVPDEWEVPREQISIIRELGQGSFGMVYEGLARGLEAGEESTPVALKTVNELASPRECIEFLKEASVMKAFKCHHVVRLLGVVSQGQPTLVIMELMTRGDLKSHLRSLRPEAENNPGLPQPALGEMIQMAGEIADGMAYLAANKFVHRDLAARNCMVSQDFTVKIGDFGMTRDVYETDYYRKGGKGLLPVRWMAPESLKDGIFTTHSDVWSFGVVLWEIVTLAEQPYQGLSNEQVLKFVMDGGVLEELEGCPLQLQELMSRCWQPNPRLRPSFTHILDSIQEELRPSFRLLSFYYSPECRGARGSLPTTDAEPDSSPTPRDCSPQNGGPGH
Serine/threonine-protein kinase PLK1 (Homo sapiens), sequence (P53350 whole entry): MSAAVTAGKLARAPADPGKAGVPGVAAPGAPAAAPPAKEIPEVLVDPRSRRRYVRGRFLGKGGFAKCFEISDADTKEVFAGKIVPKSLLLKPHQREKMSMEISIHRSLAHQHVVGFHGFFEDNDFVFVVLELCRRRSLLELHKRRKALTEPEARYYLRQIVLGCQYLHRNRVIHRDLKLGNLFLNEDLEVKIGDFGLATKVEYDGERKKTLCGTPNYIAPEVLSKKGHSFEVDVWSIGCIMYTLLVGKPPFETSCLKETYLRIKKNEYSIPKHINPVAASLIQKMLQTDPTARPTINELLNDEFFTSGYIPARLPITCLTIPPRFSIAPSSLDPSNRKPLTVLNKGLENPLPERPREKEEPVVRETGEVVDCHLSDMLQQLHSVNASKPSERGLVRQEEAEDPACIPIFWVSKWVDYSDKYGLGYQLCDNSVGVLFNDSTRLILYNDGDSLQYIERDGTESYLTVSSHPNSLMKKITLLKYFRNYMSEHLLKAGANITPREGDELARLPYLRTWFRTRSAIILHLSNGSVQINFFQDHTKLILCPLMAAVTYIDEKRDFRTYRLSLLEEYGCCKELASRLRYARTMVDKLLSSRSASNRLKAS
MAP kinase-activated protein kinase 3 (Homo sapiens), sequence (Q16644 whole entry, looked up): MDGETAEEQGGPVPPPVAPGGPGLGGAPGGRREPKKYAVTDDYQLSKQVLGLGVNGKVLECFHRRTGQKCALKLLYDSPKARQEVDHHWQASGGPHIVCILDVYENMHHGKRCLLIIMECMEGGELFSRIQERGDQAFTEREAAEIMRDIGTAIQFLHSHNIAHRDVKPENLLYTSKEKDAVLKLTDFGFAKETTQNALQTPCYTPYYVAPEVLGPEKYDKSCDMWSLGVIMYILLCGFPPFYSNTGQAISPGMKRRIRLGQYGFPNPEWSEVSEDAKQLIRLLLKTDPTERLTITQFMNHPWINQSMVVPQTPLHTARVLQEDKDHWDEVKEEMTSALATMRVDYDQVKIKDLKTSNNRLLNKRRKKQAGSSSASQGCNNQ
Epidermal growth factor receptor, sequence (P00533 whole entry): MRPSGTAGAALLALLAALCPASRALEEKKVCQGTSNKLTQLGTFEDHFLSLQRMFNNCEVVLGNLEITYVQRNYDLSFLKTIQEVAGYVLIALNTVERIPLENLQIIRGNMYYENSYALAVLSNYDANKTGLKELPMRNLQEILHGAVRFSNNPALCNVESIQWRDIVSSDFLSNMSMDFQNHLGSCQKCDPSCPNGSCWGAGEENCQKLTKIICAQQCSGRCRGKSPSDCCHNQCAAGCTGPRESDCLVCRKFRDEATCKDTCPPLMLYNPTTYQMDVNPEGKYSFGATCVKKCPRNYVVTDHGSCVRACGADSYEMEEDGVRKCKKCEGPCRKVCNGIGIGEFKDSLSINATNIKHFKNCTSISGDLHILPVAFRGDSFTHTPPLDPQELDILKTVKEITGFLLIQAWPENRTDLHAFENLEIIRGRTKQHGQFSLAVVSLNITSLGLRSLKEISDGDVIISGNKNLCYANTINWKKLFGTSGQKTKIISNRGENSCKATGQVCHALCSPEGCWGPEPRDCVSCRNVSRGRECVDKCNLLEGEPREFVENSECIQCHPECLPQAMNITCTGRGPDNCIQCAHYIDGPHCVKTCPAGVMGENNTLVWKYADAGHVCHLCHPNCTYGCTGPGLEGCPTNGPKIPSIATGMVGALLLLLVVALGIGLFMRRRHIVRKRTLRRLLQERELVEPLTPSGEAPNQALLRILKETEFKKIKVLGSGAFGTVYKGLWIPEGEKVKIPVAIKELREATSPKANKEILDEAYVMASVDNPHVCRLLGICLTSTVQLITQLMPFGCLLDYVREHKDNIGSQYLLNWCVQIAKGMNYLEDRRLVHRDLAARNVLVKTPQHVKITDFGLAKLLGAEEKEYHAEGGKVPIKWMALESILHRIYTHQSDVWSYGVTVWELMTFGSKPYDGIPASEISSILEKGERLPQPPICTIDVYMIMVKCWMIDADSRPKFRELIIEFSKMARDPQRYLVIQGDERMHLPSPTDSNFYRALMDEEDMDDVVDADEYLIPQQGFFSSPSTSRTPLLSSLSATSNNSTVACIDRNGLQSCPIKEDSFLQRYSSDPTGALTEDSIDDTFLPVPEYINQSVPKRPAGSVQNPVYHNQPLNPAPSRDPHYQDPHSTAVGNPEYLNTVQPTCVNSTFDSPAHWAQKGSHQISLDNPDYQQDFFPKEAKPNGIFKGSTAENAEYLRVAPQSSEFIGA
Tyrosine-protein kinase Yes (Homo sapiens), sequence (P07947 2-543 limits assumed): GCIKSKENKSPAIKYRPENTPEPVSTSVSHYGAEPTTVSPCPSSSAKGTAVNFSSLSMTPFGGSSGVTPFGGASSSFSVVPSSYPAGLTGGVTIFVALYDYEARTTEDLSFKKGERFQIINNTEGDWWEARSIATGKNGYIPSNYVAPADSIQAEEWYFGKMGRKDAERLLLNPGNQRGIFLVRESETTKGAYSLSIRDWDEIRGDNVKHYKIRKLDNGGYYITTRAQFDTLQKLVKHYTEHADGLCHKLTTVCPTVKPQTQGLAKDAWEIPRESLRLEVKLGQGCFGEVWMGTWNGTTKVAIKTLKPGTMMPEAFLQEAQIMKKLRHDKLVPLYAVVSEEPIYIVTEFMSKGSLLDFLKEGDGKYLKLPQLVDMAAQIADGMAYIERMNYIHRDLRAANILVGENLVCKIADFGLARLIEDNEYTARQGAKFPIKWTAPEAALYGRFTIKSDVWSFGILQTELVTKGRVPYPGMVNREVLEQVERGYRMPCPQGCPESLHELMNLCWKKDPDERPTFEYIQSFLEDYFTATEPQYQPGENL
MAP kinase-interacting serine/threonine-protein kinase 2 (Homo sapiens), sequence (Q9HBH9 whole entry, looked up): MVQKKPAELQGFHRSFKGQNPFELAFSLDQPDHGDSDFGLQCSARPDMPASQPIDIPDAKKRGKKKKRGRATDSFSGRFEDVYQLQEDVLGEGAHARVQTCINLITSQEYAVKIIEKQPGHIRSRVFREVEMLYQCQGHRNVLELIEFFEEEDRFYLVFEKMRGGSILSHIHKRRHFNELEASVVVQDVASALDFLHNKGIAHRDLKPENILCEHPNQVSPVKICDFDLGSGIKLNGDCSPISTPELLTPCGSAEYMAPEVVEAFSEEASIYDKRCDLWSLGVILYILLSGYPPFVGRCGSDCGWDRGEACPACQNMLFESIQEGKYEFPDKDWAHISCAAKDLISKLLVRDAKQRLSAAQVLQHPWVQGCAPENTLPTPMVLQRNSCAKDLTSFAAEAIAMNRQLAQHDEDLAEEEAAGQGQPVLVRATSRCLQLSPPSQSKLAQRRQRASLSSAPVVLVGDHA
MAP kinase-activated protein kinase 5 (Homo sapiens), sequence (Q8IW41 whole entry): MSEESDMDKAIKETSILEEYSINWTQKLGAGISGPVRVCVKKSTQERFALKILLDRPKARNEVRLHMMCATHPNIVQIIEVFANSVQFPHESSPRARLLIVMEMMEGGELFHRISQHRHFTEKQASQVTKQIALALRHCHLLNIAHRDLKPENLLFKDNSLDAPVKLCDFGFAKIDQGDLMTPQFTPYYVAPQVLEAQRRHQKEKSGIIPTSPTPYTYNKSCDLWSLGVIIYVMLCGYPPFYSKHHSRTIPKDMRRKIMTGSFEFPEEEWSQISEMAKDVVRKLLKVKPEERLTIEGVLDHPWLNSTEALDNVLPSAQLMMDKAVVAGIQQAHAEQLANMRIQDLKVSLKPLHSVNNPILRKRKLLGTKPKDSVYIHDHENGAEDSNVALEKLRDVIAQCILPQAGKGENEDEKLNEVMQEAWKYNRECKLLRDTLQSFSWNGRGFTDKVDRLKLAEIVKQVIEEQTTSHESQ

On to `Nc1ncnc2ncn(CC(=O)c3ccccc3)c12`, for which the inhibition result in test [1] and in [2] was “inactive” in each case.
As for `Nc1ncnc2ncn(CC(=O)c3c[nH]c4ccccc34)c12`, the inhibition result in test [3], in test [4], in test [5], in [6], in test [7] and in test [8] was “inactive” each time. Also, the inhibition entry in test [9], in test [10], in test [11], in [12], in [13] and in test [14] was “inactive” in each case. In addition, the inhibition entry in [15], in test [16], in [17], in test [18], in test [19] and in [20] was “inactive” in each case. For the same compound, the inhibition entry (in test [21]; in the test listed under Rattus norvegicus; in test [22]; on Aurora kinase B; in test [23]; in [24]) was “inactive” in each case. Besides, the inhibition result in [25], in test [26], in test [27], in [28], in test [29] and in [30] was “inactive” each time. In addition, the inhibition result in [31], in test [32], in test [33], in test [34], in test [35] and in [36] was “inactive” each time. The inhibition result in [37], in test [38] and in [39] was “inactive” in each case.
As to `Nc1ncnc2c1ncn2CC(=O)c1c[nH]c2ccccc12`, in test [40], the inhibition (commonly the share of the control response that was lost under treatment) is 51%.
For `Nc1ncnc2c1ncn2CC(=O)c1ccccc1`, the inhibition entry in test [41] and in test [42] was “inactive” throughout.
